We go through 33 compounds from PubChem BioAssay AID492981 (Johns Hopkins Ion Channel Center, 2010).

Records with an inconclusive call do not appear. The source made the active and inactive calls.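 How the source made its calls: active means compound whose replicate-averaged normalized fluorescence ratio fell more than 5 SD below the agonist-stimulated control mean; inactive means the rest, inconclusive results apart.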

Short transient receptor potential channel 6 (Mus musculus), sequence (Q61143 whole entry, looked up): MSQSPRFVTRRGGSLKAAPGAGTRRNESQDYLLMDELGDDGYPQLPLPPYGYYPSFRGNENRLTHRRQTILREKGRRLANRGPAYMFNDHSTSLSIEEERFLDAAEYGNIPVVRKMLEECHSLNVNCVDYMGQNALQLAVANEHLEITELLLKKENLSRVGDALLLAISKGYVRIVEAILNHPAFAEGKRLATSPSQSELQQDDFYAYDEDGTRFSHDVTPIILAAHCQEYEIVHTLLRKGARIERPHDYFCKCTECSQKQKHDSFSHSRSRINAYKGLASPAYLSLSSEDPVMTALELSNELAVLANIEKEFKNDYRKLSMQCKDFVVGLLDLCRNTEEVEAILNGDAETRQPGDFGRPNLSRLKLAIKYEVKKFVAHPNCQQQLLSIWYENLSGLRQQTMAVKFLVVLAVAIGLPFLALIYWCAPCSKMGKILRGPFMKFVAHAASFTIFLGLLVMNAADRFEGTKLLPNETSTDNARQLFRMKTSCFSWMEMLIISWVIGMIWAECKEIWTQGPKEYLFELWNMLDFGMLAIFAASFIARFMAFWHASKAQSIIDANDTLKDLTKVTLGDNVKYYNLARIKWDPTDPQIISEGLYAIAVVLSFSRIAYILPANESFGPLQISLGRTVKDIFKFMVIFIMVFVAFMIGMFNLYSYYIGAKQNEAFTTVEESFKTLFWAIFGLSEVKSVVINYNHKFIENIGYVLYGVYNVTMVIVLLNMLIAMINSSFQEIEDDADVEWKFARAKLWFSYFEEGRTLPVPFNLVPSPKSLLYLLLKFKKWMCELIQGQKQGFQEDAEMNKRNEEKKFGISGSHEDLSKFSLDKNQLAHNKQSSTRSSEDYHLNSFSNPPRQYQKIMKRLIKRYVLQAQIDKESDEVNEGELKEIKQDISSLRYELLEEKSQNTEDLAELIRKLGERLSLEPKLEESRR

The target of this test is Short transient receptor potential channel 6 (Mus musculus) (UniProt Q61143). Put plainly: TRPC6 inhibition by TRPC4 inhibitor analogs, SAR follow-up, selectivity assay for selective TRPC4 inhibitor project, HEK293 cells, membrane potential dye, single concentration (AID 492981). Conditions: membrane potential dye fluorescence, at 10 µM, stronger effect = higher value. In short, it runs like this:
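assay system = HEK293 cells expressing mouse TRPC6 channel | probe or stimulus = ECmax acetylcholine | incubation = 45 min dye loading, 110 s compound preincubation | detection = membrane potential dye fluorescence, kinetic | read-out basis = percent inhibition of integrated fluorescence ratio, normalized to positive controls | replicates = at least duplicate wells per compound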
By inhibition is commonly meant the drop in the measured response relative to a control, in per cent. On to `Cc1cc(N2CCOCC2)nc2ccccc12`, for which the inhibition is 2.35% (inactive).

As for `Cc1ccnc(N2CCCCC2)c1`, the inhibition is -2.93% (inactive).

For `Cc1cc(N2CCN(CC3CCCO3)CC2)nc2ccccc12` (stereo not drawn), the inhibition is 14.3% (inactive).

As for `CCN(CC)c1cc(C)c2ccccc2n1`, the inhibition is 9.79% (inactive).

For `FC(F)(F)c1cc(N2CCCC2)nc2ccccc12`, the inhibition is 11.5% (inactive).

With `Cc1cc(N2CCC(N3CCOCC3)CC2)nc2ccccc12`, the inhibition is 44.8%.

In the case of `Cc1cc(N2CCCC2)nc2ccccc12`, the inhibition was 57.9%.

As for `COc1ccccc1N1CCN(c2cc(C)c3ccccc3n2)CC1`, the inhibition is 11.7% (inactive).

On to `Cc1cc(N2CCN(c3ccncc3)CC2)nc2ccccc12`, for which the inhibition was 61.2%.

For `Cc1cc(N(C)CCN(C)C)nc2ccccc12`, the inhibition was 18.1% (inactive).

Consider `COCCN(C)c1cc(C)c2ccccc2n1`, for which the inhibition is 22.2% (inactive).

On to `Cc1cc(N2CCOc3ccccc32)nc2ccccc12`, for which the inhibition is 13.7% (inactive).

Take `CCc1ccc2nc(N3CCCCC3)cc(C)c2c1`: the inhibition was 13.6% (inactive).

As for `c1ccc(-c2cc(N3CCCCC3)nc3ccccc23)cc1`, the inhibition is 19.4% (inactive).

In the case of `c1ccc(-c2cc(N3CCCC3)nc3ccccc23)cc1`, the inhibition was 2.24% (inactive).

For `Cc1cc(N2CCN(c3ccccc3C#N)CC2)nc2ccccc12`, the inhibition is 0.71% (inactive).

For the compound `Cc1cc(N2CCCC(O)C2)nc2ccccc12` (stereo not drawn), the inhibition was 26.7%.

Take `Cc1cc(N2CCN(C)CC2)nc2ccccc12`: the inhibition was 2.9% (inactive).

With `Cc1cc(N2CCC(C)CC2)nc2ccccc12`, the inhibition is 13.6% (inactive).

As to `Cc1cc(N2CCCCC2)nc2ccccc12`, the inhibition was 42.7%.

On to `Cc1cc(N2CCCC2)nc2c(C)cccc12`, for which the inhibition was 33.9% (inactive).

Regarding `Cc1ccnc(N2CCCCC2)n1`, the inhibition was -9.81% (inactive).

Take `FC(F)(F)c1cc(N2CCCCC2)nc2ccccc12`: the inhibition is -6.62% (inactive).

As to `Cc1cc(N2CC(C)CC(C)C2)nc2ccccc12` (stereo not drawn), the inhibition is 16.4% (inactive).

As for `Cc1ccnc(N2CCCC2)n1`, the inhibition is -6.71% (inactive).

On to `Cc1cc(N2CCCCC2)nc2c(C)cccc12`, for which the inhibition is 3.23% (inactive).

As to `Cc1cc(N2CCN(c3ncccn3)CC2)nc2ccccc12`, the inhibition was 6.28% (inactive).

Turning to `Cc1cc(N2CCCCC2)nc2ccc(F)cc12`, the inhibition is 3.78% (inactive).

For the compound `Cc1cc(N2CCC[C@@H]2C)nc2ccccc12`, the inhibition was 47.6%.

For `Cc1ccnc(N2CCCC2)c1`, the inhibition was -27.6% (inactive).

Regarding `COc1ccc(N2CCN(c3cc(C)c4ccccc4n3)CC2)cc1`, the inhibition is 15.5% (inactive).

Regarding `Cc1cc(N2CCNCC2)nc2ccccc12`, the inhibition is 37.2%.

Take `Cc1ccc2nc(N3CCCCC3)cc(C)c2c1`: the inhibition was 37.5% (inactive).
